Reference: ChEMBL document CHEMBL4270573, “Novel nicotinoyl pyrazoline derivates bearing N-methyl indole moiety as antitumor agents: Design, synthesis and evaluation” (Eur J Med Chem, 2018)
The source made the active and inactive calls. No cut-off for these calls is given here.

Key:
HepG2 [1] = test: Cell cycle arrest in human HepG2 cells assessed as accumulation at G0/G1 phase at 0.080 uM after 24 hrs by propidium iodide staining based flow cytometric analysis (reference value: 55.63%); type: functional
Summary of the method: (§1)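 HepG2 and HeLa cells were exposed to 0, 0.020, 0.040, 0.060, 0.080 or 0.10 µM for 6, 12 or 24 h. DNA content was stained with propidium iodide and analysed by flow cytometry to give the percentage of cells in G0/G1, S and G2/M phases; sub-G1 cells were also recorded.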

HeLa [2] = test: Growth inhibition of human HeLa cells after 48 hrs by MTT assay; type: functional
Summary of the method: (§2)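 Proliferation read-out; GI50 taken as the concentration giving 50% reduction of cancer cell proliferation.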

HepG2 [3] = test: Cell cycle arrest in human HepG2 cells assessed as accumulation at G2/M phase at 0.020 uM after 24 hrs by propidium iodide staining based flow cytometric analysis (reference value: 20.17%); type: functional; summary of the method: as §1
Mus musculus [4] = test: Hepatotoxicity in nude mouse xenografted with human HeLa cells assessed as necrosis in liver at 10 to 20 mg/kg, ip after 14 days by hematoxylin and eosin staining based microscopic analysis; type: toxicity, organism-based; conditions: in vivo, 336 h
Summary of the method: (§3)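 HeLa xenograft nude mice with tumours near 100 mm³, randomised to four groups of 28 mice in total. Dosing was intraperitoneal: vehicle, CA-4 10 mg/kg, or test compound at 10 or 20 mg/kg, continued for 14 days. Heart, liver, kidney and spleen were then H&E-stained and examined for inflammatory infiltration, edema, necrosis and cell morphology.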

HepG2 [5] = test: Induction of apoptosis in human HepG2 cells assessed as necrotic cells at 0.020 uM after 24 hrs by Annexin V-FITC/propidium iodide staining based flow cytometric analysis (reference value: 0.270%); type: functional
Summary of the method: (§4)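 HepG2 and HeLa cells were exposed to 0, 0.02, 0.040, 0.060, 0.080 and 0.10 µM for 6, 12 and 24 h. Cells were double-stained with Annexin V-FITC/PI and read by flow cytometry. Apoptotic rate was the percentage of FITC-positive cells, counting early plus late apoptotic.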

Mus musculus [6] = test: Toxicity in nude mouse xenografted with human HeLa cells assessed as edema in spleen at 10 to 20 mg/kg, ip after 14 days by hematoxylin and eosin staining based microscopic analysis; type: organism-based; conditions: in vivo, 336 h
A549 = test: Growth inhibition of human A549 cells after 48 hrs by MTT assay; type: functional; conditions: A549, 48 h; summary of the method: as §2
HeLa [7] = test: Antitumor activity against human HeLa cells xenografted in nude mouse assessed as relative tumor growth inhibition at 10 mg/kg, ip after 14 days (reference value: 59.92%); type: functional; conditions: 336 h, read-out: TGI
HepG2 [8] = test: Cell cycle arrest in human HepG2 cells assessed as accumulation at G0/G1 phase at 0.020 uM after 24 hrs by propidium iodide staining based flow cytometric analysis (reference value: 55.63%); type: functional; summary of the method: as §1
[9] = Cytotoxicity against HEK293T cells assessed as reduction in cell viability after 48 hrs by MTT assay; type: cell-based, HEK-293T; conditions: human
Mus musculus [10] = test: Hepatotoxicity in nude mouse xenografted with human HeLa cells assessed as morphological changes in liver cells at 10 to 20 mg/kg, ip after 14 days by hematoxylin and eosin staining based microscopic analysis; type: toxicity, organism-based; conditions: in vivo, 336 h; summary of the method: as §3
HepG2 [11] = test: Cell cycle arrest in human HepG2 cells assessed as accumulation at G0/G1 phase at 0.10 uM after 24 hrs by propidium iodide staining based flow cytometric analysis (reference value: 55.63%); type: functional; summary of the method: as §1
HeLa [12] = test: Antitumor activity against human HeLa cells xenografted in nude mouse assessed as tumor weight at 20 mg/kg, ip after 14 days (reference value: 1.54 g); type: functional
HeLa [13] = test: Antitumor activity against human HeLa cells xenografted in nude mouse assessed as relative tumor growth inhibition at 20 mg/kg, ip after 14 days (reference value: 59.92%); type: functional; conditions: 336 h, read-out: TGI
HepG2 [14] = test: Induction of apoptosis in human HepG2 cells assessed as early apoptotic cells at 0.10 uM after 24 hrs by Annexin V-FITC/propidium iodide staining based flow cytometric analysis (reference value: 2.31%); type: functional; summary of the method: as §4
HeLa [15] = test: Cell cycle arrest in human HeLa cells assessed as accumulation at G0/G1 phase at 0.080 uM after 24 hrs by propidium iodide staining based flow cytometric analysis (reference value: 66.26%); type: functional; summary of the method: as §1
HeLa [16] = test: Induction of apoptosis in human HeLa cells assessed as late apoptotic cells at 0.080 uM after 24 hrs by Annexin V-FITC/propidium iodide staining based flow cytometric analysis (reference value: 4.98%); type: functional; summary of the method: as §4
HepG2 [17] = test: Cell cycle arrest in human HepG2 cells assessed as accumulation at G2/M phase at 0.10 uM after 24 hrs by propidium iodide staining based flow cytometric analysis (reference value: 20.17%); type: functional; summary of the method: as §1
Mus musculus [18] = test: Cardiotoxicity in nude mouse xenografted with human HeLa cells assessed as edema in heart at 10 to 20 mg/kg, ip after 14 days by hematoxylin and eosin staining based microscopic analysis; type: toxicity, organism-based; conditions: in vivo, 336 h
Summary of the method: (§5)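 Excised tumours and heart, liver, kidney and spleen were H&E-stained and examined microscopically. Tumour scoring covered cell arrangement and necrosis. Organ scoring covered inflammatory infiltration, edema, necrosis and cell morphology.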

Mus musculus [19] = test: Toxicity in nude mouse xenografted with human HeLa cells assessed as body weight loss at 10 to 20 mg/kg, ip after 14 days; type: organism-based; conditions: in vivo, 336 h
HepG2 [20] = test: Cell cycle arrest in human HepG2 cells assessed as accumulation at S phase at 0.10 uM after 24 hrs by propidium iodide staining based flow cytometric analysis (reference value: 20.40%); type: functional; summary of the method: as §1
HeLa [21] = test: Cell cycle arrest in human HeLa cells assessed as accumulation at G0/G1 phase at 0.020 uM after 24 hrs by propidium iodide staining based flow cytometric analysis (reference value: 66.26%); type: functional; summary of the method: as §1
HeLa [22] = test: Induction of apoptosis in human HeLa cells assessed as early apoptotic cells at 0.020 uM after 24 hrs by Annexin V-FITC/propidium iodide staining based flow cytometric analysis (reference value: 6.17%); type: functional; summary of the method: as §4
HeLa [23] = test: Induction of apoptosis in human HeLa cells assessed as necrotic cells at 0.10 uM after 24 hrs by Annexin V-FITC/propidium iodide staining based flow cytometric analysis (reference value: 0.242%); type: functional; summary of the method: as §4
HepG2 [24] = test: Cell cycle arrest in human HepG2 cells assessed as accumulation at G2/M phase at 0.080 uM after 24 hrs by propidium iodide staining based flow cytometric analysis (reference value: 20.17%); type: functional; summary of the method: as §1
HepG2 [25] = test: Cell cycle arrest in human HepG2 cells assessed as accumulation at G2/M phase at 0.020 to 0.10 uM after 6 to 24 hrs by propidium iodide staining based flow cytometric analysis relative to control; type: functional; summary of the method: as §1
HeLa [26] = test: Induction of apoptosis in human HeLa cells assessed as early apoptotic cells at 0.10 uM after 24 hrs by Annexin V-FITC/propidium iodide staining based flow cytometric analysis (reference value: 6.17%); type: functional; summary of the method: as §4
HeLa [27] = test: Antitumor activity against human HeLa cells xenografted in nude mouse assessed as loose and irregular arrangement of tumor cells at 10 to 20 mg/kg, ip after 14 days by hematoxylin and eosin staining based microscopic analysis; type: functional, organism-based; summary of the method: as §5
HeLa [28] = test: Cell cycle arrest in human HeLa cells assessed as accumulation at G0/G1 phase at 0.040 uM after 24 hrs by propidium iodide staining based flow cytometric analysis (reference value: 66.26%); type: functional; summary of the method: as §1

COc1cccc(C2=NN(C(=O)c3ccc(C)nc3)C(c3cn(C)c4ccc(OC)cc34)C2)c1 (centres undefined)
Activity (HepG2 [1]): 7.81%
GI50 (HeLa [2]): 34 nM
Activity (HepG2 [3]): 24.3%
Activity (Mus musculus [4]): Non-Toxic
Activity (HepG2 [5]): 0.771%
Activity (Mus musculus [6]): Non-Toxic
GI50 (A549): 590 nM
inhibition in vivo at 10 mg/kg (HeLa [7]): 47.1%
Activity (HepG2 [8]): 41.26%
CC50 at 48 h [9]: > 300000 nM
Activity (Mus musculus [10]): Non-Toxic
Activity (HepG2 [11]): 8.57%
Activity (HeLa [12]): 0.53 g
inhibition in vivo at 20 mg/kg (HeLa [13]): 61.5%
Activity (HepG2 [14]): 18.5%
Activity (HeLa [15]): 5.36%
Activity (HeLa [16]): 7.03%
Activity (HepG2 [17]): 51.22%
Activity (Mus musculus [18]): Non-Toxic
Activity (Mus musculus [19]): Non-Toxic
Activity (HepG2 [20]): 27.64%
Activity (HeLa [21]): 66.95%
Activity (HeLa [22]): 3.24%
Activity (HeLa [23]): 0.76%
Activity (HepG2 [24]): 50.73%
Activity (HepG2 [25]): >60%
Activity (HeLa [26]): 32.8%
Activity (HeLa [27]): Active
Activity (HeLa [28]): 49.63%
